# Reference: ChEMBL document CHEMBL3098028, “Synthesis and in vitro and in vivo pharmacological evaluation of new 4-aminoquinoline-based compounds” (ACS Med Chem Lett, 2013)
# Tests used:
# Mus musculus [1] = experiment: AUC (0 to infinity) in C57BL/6 mouse at 20 mg/kg, po; type: ADME, organism-based, Plasma; design: time infinity, dose 20 mg/kg, route oral; conditions: in vivo
# How it was run: (§1)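 Healthy male C57/BL6 mice received a single intravenous dose (2.5 or 5.0 mg/kg) or oral dose (20 or 40 mg/kg). Plasma concentrations were followed over time to give AUC0-∞ in min·μmol/L, alongside t1/2, CL, Vd, Vss, Cmax, Tmax and oral bioavailability. Values are means of five animals.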
# Mus musculus [2] = experiment: AUC (0 to infinity) in C57BL/6 mouse at 40 mg/kg, po; type: ADME, organism-based, Plasma; design: time infinity, dose 40 mg/kg, route oral; conditions: in vivo; how it was run: as §1
# Mus musculus [3] = experiment: AUC (0 to infinity) in C57BL/6 mouse at 5 mg/kg, iv; type: ADME, organism-based, Plasma; design: dose 5 mg/kg, route intravenous, time infinity; conditions: in vivo; how it was run: as §1
# Mus musculus [4] = experiment: AUC (0 to infinity) in C57BL/6 mouse at 2.5 mg/kg, iv; type: ADME, organism-based, Plasma; design: time infinity, dose 2.5 mg/kg, route intravenous; conditions: in vivo; how it was run: as §1
# Liver microsome [5] = experiment: Drug metabolism in rat liver microsomes assessed as 2-(5-((4-chlorophenyl)(2-(7-chloroquinolin-4-ylamino)ethylamino)methyl)-1H-tetrazol-1-yl)-2-methylpropan-1-ol level at 5 uM after 1 hr by LC-MS/MS analysis; type: ADME
# Liver microsome [6] = experiment: Drug metabolism in rat liver microsomes assessed as 4-(2-((1-tert-butyl-1H-tetrazol-5-yl)(4-chlorophenyl)methylamino)ethylamino)-7-chloroquinoline 1-oxide level at 5 uM after 1 hr by LC-MS/MS analysis; type: ADME
# Liver microsome [7] = experiment: Drug metabolism in human liver microsomes assessed as 2-(5-((4-chlorophenyl)(2-(7-chloroquinolin-4-ylamino)ethylamino)methyl)-1H-tetrazol-1-yl)-2-methylpropan-1-ol level at 5 uM after 1 hr by LC-MS/MS analysis; type: ADME
# Liver microsome [8] = experiment: Drug metabolism in human liver microsomes assessed as 4-(2-((1-tert-butyl-1H-tetrazol-5-yl)(4-chlorophenyl)methylamino)ethylamino)-7-chloroquinoline 1-oxide level at 5 uM after 1 hr by LC-MS/MS analysis; type: ADME
# [9] = Drug metabolism in hepatocytes (unknown origin) assessed as 4-(2-((1-tert-butyl-1H-tetrazol-5-yl)(4-chlorophenyl)methylamino)ethylamino)-7-chloroquinoline 1-oxide level at 5 uM after 6 hrs by LC-MS/MS analysis; type: ADME, cell-based, Hepatocyte
# CHO = experiment: Cytotoxicity against CHO cells; type: cell-based; conditions: Cricetulus griseus
# Cytochrome P450 2E1 = Cytochrome P450 2E1 (Homo sapiens, UniProt P05181); experiment: Inhibition of CYP2E1 in human liver microsomes assessed as chlorzoxazone 6-hydroxylation after 20 mins by LC-MS/MS analysis; type: ADME
# Cytochrome P450 2B6 = target: T1, Cytochrome P450 2B6 (Homo sapiens, UniProt P20813); experiment: Inhibition of CYP2B6 in human liver microsomes assessed as bupropion hydroxylation after 20 mins by LC-MS/MS analysis; type: ADME
# T1 sequence (P20813 whole entry): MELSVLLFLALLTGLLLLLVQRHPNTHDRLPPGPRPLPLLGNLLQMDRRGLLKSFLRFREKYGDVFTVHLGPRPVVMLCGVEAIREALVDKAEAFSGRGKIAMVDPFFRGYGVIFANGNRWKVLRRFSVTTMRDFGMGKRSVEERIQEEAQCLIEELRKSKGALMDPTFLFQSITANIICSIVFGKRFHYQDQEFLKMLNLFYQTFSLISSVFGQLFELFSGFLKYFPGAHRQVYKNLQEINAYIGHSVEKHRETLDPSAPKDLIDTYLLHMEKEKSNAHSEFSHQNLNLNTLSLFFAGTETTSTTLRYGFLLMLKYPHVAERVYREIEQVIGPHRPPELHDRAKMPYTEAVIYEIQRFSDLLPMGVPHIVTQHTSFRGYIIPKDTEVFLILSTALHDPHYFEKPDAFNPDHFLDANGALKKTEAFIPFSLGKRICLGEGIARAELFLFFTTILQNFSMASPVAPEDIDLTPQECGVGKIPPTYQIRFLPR
# Cytochrome P450 1A2 = target: T2, Cytochrome P450 1A2 (Homo sapiens, UniProt P05177); experiment: Inhibition of CYP1A2 in human liver microsomes assessed as phenacetin O-deethylation after 20 mins by LC-MS/MS analysis; type: ADME
# T2 sequence (P05177 whole entry): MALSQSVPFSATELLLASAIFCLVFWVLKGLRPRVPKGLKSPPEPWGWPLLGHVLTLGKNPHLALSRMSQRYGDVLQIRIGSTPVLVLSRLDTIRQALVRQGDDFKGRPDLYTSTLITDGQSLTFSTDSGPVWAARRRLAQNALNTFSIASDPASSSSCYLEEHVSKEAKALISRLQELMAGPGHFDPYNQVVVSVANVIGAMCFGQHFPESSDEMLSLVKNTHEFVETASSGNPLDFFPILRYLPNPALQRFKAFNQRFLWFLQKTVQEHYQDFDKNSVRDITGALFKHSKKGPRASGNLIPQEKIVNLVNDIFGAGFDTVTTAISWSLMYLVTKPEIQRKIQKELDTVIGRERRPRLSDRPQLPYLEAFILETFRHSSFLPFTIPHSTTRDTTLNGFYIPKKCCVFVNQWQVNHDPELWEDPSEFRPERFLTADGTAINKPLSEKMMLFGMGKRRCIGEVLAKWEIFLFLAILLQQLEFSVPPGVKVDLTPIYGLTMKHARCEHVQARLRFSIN
# Cytochrome P450 2D6 = Cytochrome P450 2D6 (Homo sapiens, UniProt P10635); experiment: Inhibition of CYP2D6 in human liver microsomes assessed as bufuralol 1'-hydroxylation after 20 mins by LC-MS/MS analysis; type: ADME
# Cytochrome P450 2C8 = target: T3, Cytochrome P450 2C8 (Homo sapiens, UniProt P10632); experiment: Inhibition of CYP2C8 in human liver microsomes assessed as paclitaxel 6alpha-hydroxylation after 20 mins by LC-MS/MS analysis; type: ADME
# T3 sequence (P10632 whole entry): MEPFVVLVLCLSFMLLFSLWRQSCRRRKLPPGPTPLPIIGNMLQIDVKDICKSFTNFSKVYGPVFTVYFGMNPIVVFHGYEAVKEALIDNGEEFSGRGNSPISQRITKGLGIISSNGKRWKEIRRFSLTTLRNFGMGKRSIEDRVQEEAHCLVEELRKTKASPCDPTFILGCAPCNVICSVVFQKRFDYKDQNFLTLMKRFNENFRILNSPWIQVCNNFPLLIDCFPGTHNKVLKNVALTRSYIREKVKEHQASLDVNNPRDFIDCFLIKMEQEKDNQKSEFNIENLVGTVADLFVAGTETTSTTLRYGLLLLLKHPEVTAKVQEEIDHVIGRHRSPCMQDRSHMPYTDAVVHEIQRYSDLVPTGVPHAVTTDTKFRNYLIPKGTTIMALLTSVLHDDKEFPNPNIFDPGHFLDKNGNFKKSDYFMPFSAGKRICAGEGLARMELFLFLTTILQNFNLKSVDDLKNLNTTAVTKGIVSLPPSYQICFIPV
# [10] = Kinetic solubility of the compound in phosphate buffered saline at pH 7.4 after 2 hrs by HPLC analysis; type: physicochemical; conditions: read-out: Kinetic_solubility
# Plasmodium falciparum [11] = experiment: Antiplasmodial activity against chloroquine-resistant Plasmodium falciparum K1 after 24 hrs by [3H]hypoxanthine incorporation assay; type: functional, organism-based
# How it was run: (§2)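 Antiplasmodial testing was done at the Swiss Tropical and Public Health Institute. Chloroquine, the reference drug, was tested as its diphosphate salt.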
# Plasmodium falciparum [12] = experiment: Antiplasmodial activity against chloroquine-sensitive Plasmodium falciparum 3D7 after 24 hrs by [3H]hypoxanthine incorporation assay; type: functional, organism-based; how it was run: as §2
# Cytochrome P450 2E1, sequence (P05181 whole entry): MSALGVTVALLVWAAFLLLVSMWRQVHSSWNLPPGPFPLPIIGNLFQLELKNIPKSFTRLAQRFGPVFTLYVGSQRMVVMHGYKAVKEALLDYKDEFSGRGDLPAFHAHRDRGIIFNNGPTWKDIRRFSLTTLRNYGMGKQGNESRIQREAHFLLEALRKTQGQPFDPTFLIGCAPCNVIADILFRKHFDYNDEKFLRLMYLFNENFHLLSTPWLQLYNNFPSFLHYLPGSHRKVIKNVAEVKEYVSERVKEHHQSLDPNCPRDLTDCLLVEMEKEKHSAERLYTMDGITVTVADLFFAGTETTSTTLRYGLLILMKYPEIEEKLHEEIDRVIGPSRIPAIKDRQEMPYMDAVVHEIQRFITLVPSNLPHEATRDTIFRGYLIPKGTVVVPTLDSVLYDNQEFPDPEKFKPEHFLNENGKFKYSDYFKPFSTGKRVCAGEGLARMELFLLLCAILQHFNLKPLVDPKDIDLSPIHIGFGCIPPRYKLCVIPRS
# Cytochrome P450 2D6, sequence (P10635 whole entry): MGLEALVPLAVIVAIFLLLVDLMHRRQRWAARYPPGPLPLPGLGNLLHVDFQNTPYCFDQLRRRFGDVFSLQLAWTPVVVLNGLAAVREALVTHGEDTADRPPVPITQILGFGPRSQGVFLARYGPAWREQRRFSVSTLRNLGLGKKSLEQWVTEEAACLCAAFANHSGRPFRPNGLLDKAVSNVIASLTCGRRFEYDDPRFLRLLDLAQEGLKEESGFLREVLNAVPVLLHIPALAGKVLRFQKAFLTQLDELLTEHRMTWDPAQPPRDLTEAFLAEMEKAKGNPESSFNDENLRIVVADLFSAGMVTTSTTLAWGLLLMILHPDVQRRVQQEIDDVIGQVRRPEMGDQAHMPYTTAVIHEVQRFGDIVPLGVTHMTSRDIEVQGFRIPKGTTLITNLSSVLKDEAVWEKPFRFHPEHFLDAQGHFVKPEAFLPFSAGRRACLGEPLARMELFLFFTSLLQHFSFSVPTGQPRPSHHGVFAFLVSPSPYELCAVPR
compound,measurement,setting,value
CC(C)(C)n1nnnc1C(NCCNc1ccnc2cc(Cl)ccc12)c1ccc(Cl)cc1 (stereo not drawn),AUC,Mus musculus [1],222 µmol·min/L
same,AUC,Mus musculus [2],541 µmol·min/L
same,AUC,Mus musculus [3],221 µmol·min/L
same,AUC,Mus musculus [4],107 µmol·min/L
same,Drug metabolism,Liver microsome [5],Active
same,Drug metabolism,Liver microsome [6],Active
same,Drug metabolism,Liver microsome [7],Active
same,Drug metabolism,Liver microsome [8],Active
same,Drug metabolism,[9],Active
same,IC50,CHO,97.8 µM
same,IC50,Cytochrome P450 2E1,> 20 µM
same,IC50,Cytochrome P450 2B6,> 20 µM
same,IC50,Cytochrome P450 1A2,> 20 µM
same,IC50,Cytochrome P450 2D6,4 µM
same,IC50,Cytochrome P450 2C8,12.7 µM
same,solubility kinetic at 2 h,[10],6.88 µM
same,IC50,Plasmodium falciparum [11],0.001 µM
same,IC50,Plasmodium falciparum [12],0.002 µM
